Experimental data taken from ChEMBL document CHEMBL4765301, “Discovery of novel TNNI3K inhibitor suppresses pyroptosis and apoptosis in murine myocardial infarction injury” (Eur J Med Chem, 2020).
The source made the active and inactive calls. No cut-off for these calls is given here.

How the values were obtained:
[1] = biological target: Epidermal growth factor receptor (Homo sapiens) (UniProt P00533); experiment: Inhibition of recombinant human EGFR (696 to end residues) assessed as residual activity at 1 uM using poly(Glu, Tyr) 4:1 as substrate incubated for 40 mins by [gamma-33P]-ATP scintillation counting based radiometry assay relative to control
[2] = biological target: Receptor tyrosine-protein kinase erbB-2 (Homo sapiens) (UniProt P04626); experiment: Inhibition of recombinant human HER2 (676 to end residues) assessed as residual activity at 1 uM using poly(Glu, Tyr) 4:1 as substrate incubated for 40 mins by [gamma-33P]-ATP scintillation counting based radiometry assay relative to control
[3] = biological target: Vascular endothelial growth factor receptor 1 (Homo sapiens) (UniProt P17948); experiment: Inhibition of recombinant human FLT1 (783 to end residues) assessed as residual activity at 1 uM using KKKSPGEYVNIEFG as substrate incubated for 40 mins by [gamma-33P]-ATP scintillation counting based radiometry assay relative to control
[4] = biological target: T1, Serine/threonine-protein kinase TNNI3K (Homo sapiens, UniProt Q59H18); experiment: Inhibition of TNNI3K (unknown origin) using biotinylated CTnI as substrate by HTRF analysis
T1 sequence (Q59H18 whole entry): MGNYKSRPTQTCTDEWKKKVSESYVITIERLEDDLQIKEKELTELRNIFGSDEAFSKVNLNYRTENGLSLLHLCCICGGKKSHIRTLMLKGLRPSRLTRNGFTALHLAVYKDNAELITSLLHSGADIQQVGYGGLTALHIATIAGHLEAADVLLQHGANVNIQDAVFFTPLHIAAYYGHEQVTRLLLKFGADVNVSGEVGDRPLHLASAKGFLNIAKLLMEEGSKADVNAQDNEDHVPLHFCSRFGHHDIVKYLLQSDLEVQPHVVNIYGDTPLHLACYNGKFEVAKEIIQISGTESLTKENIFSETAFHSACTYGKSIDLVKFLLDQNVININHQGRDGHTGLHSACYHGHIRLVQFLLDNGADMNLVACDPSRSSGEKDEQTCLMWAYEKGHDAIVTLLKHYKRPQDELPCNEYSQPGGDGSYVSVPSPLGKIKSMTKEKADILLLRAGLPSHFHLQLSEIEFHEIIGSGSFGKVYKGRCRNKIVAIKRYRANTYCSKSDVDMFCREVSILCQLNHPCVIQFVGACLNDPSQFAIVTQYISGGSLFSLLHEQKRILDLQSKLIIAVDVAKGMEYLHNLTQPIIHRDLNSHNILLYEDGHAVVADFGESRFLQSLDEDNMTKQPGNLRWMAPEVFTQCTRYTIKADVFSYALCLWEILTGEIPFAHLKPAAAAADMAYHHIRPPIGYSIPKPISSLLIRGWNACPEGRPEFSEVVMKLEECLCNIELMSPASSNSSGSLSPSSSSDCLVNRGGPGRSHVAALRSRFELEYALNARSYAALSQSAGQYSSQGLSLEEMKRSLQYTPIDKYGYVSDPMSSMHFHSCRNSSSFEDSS
Procedure, shortened: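 TNNI3K was assayed by HTRF using a GST-tagged TNNI3K kinase domain and a biotinylated cardiac troponin I substrate peptide, followed by the two HTRF detection reagents. Compounds were screened at 1.0 µM, then IC50s were determined.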

[5] = system: H9c2; experiment: Cytoprotective activity against OGD-induced cell death in rat H9c2 cells assessed as cell viability at 1 uM incubated for 24 hrs by MTT assay (reference value: 42.08 to 49.11 %); type: functional; settings: read-out: Activity
[6] = system: H9c2; experiment: Cytoprotective activity against OGD-induced cell death in rat H9c2 cells assessed as cell viability at 10 uM incubated for 24 hrs by MTT assay (reference value: 42.08 to 49.11 %); type: functional; settings: read-out: Activity
[7] = system: H9c2; experiment: Inhibition of OGD-induced apoptosis in rat H9c2 cells assessed as early apoptotic cells at 0.5 uM incubated for 24 hrs by annexinV-FITC and PI staining based flow cytometry analysis (reference value: 3.53 %); type: functional
[8] = system: H9c2; experiment: Inhibition of OGD-induced apoptosis in rat H9c2 cells assessed as late apoptotic cells at 0.5 uM incubated for 24 hrs by annexinV-FITC and PI staining based flow cytometry analysis (reference value: 9 %); type: functional
[9] = system: H9c2; experiment: Inhibition of OGD-induced apoptosis in rat H9c2 cells assessed as viable cells at 1 uM incubated for 24 hrs by annexinV-FITC and PI staining based flow cytometry analysis (reference value: 85 %); type: functional
[10] = system: H9c2; experiment: Inhibition of OGD-induced apoptosis in rat H9c2 cells assessed as necrotic cells at 1 uM incubated for 24 hrs by annexinV-FITC and PI staining based flow cytometry analysis (reference value: 2.45 %); type: functional
[11] = system: H9c2; experiment: Inhibition of OGD-induced apoptosis in rat H9c2 cells assessed as reduction in GSDMD level at 0.5 to 1 uM by Western blot analysis; type: functional, cell-based; settings: dose 0.5-1 µM
Procedure, shortened: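 H9c2 cells under OGD were treated with saline or 0.5 or 1.0 µM inhibitor. Cells were trypsinised, washed in cold PBS, lysed in RIPA with sonication and centrifuged 30 min. Total protein was quantified and separated by SDS-PAGE, then transferred to PVDF. Blots were probed with primary and secondary antibodies and detected by ECL.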

[12] = system: Mus musculus; experiment: Cardioprotective activity in C57BL/6 mouse model of myocardial infarction assessed as reduction in collagen deposition at 25 mg/kg, ip administered for 28 days and measured on day 28 by […] staining based fluorescence microscopy; type: functional, organism-based; settings: time 28.0 day
Procedure, shortened: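 Male C57BL/6 mice (5-6 weeks); MI by permanent LAD ligation under ip ketamine (100mg/kg)/xylazine (10mg/kg) with ventilation; sham group operated without LAD occlusion. Post-MI mice randomised to sham, normal saline or inhibitor groups (n=4); 25 mg/kg given ip every two days. Hearts assessed after 28 days: TTC staining (infarct yellow-white, viable red), Masson's trichrome (blue collagen) and H&E.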

[13] = system: Mus musculus; experiment: Cardioprotective activity in C57BL/6 mouse model of myocardial infarction assessed as reduction in ventricular dilatation at 25 mg/kg, ip administered for 28 days and measured on day 28 by H and E staining based fluorescence microscopy; type: functional, organism-based; settings: time 28.0 day
Procedure, shortened: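 MI made in male C57BL/6 mice (5-6 weeks) by permanent LAD ligation under ip ketamine (100mg/kg)/xylazine (10mg/kg), ventilated. Groups: sham, saline (NS), inhibitor 25 mg/kg ip every two days, n=4. Hearts examined after 28 days; TTC, Masson's trichrome and H&E staining of sections for infarct, collagen/scar, LV inflammatory cells and dilatation.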

[14] = system: Mus musculus; experiment: In vivo inhibition of TNNI3K in C57BL/6 mouse assessed as p38 phosphorylation at 25 mg/kg, ip administered for 28 days and measured on day 28 by immunohistochemical staining based fluorescence microscopy; type: functional, organism-based; settings: time 28.0 day
Procedure, shortened: (§1)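 Male C57BL/6 mice (5-6 weeks) with LAD-ligation MI; sham, saline or 25 mg/kg ip every two days, n=4, 28 days. Heart sections given EDTA (pH 8.0) or citrate (pH 6.0) microwave antigen retrieval, then primary antibody 30-40 min at 37°C. Detection by HRP polymer secondary with DAB (IHC) or fluorescent secondary (IF). Positive cells were quantified.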

[15] = system: Mus musculus; experiment: In vivo inhibition of TNNI3K in C57BL/6 mouse assessed as reduction in GSDMD at 25 mg/kg, ip administered for 28 days and measured on day 28 by immunohistochemical staining based fluorescence microscopy; type: functional, organism-based; settings: time 28.0 day; procedure, shortened: as §1

Receptor tyrosine-protein kinase erbB-2 (Homo sapiens), sequence (P04626 whole entry): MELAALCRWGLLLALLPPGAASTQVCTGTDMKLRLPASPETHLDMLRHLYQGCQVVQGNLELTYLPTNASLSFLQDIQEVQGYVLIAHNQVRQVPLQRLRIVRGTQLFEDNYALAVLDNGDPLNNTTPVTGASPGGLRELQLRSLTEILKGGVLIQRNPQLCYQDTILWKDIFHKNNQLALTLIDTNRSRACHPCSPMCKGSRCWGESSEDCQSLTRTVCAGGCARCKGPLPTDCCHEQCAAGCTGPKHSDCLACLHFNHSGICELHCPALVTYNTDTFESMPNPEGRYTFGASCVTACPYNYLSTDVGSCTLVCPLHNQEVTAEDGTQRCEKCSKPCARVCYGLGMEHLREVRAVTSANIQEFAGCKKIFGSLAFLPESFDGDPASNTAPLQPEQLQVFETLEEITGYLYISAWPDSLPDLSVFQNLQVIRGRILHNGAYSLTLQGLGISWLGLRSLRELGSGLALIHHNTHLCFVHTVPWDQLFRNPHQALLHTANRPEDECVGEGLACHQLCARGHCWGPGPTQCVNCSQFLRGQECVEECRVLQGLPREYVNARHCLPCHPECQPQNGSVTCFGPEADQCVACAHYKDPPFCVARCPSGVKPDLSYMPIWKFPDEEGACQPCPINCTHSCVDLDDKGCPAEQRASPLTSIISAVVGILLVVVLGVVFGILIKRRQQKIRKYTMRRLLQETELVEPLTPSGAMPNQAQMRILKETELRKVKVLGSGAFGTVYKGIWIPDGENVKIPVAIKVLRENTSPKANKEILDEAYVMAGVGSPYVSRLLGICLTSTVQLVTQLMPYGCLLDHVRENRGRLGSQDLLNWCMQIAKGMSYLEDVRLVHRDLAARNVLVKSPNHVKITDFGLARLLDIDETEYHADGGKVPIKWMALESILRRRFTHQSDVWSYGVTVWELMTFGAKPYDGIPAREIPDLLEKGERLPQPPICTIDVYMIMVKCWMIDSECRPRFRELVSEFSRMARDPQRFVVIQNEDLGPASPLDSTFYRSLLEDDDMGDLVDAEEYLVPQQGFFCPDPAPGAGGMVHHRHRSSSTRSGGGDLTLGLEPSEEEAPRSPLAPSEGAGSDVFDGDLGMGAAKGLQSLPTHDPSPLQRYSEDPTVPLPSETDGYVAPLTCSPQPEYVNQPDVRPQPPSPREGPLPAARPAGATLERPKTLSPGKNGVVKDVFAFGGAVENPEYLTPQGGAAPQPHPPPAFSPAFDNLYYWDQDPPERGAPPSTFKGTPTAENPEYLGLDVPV
Epidermal growth factor receptor (Homo sapiens), sequence (P00533 whole entry): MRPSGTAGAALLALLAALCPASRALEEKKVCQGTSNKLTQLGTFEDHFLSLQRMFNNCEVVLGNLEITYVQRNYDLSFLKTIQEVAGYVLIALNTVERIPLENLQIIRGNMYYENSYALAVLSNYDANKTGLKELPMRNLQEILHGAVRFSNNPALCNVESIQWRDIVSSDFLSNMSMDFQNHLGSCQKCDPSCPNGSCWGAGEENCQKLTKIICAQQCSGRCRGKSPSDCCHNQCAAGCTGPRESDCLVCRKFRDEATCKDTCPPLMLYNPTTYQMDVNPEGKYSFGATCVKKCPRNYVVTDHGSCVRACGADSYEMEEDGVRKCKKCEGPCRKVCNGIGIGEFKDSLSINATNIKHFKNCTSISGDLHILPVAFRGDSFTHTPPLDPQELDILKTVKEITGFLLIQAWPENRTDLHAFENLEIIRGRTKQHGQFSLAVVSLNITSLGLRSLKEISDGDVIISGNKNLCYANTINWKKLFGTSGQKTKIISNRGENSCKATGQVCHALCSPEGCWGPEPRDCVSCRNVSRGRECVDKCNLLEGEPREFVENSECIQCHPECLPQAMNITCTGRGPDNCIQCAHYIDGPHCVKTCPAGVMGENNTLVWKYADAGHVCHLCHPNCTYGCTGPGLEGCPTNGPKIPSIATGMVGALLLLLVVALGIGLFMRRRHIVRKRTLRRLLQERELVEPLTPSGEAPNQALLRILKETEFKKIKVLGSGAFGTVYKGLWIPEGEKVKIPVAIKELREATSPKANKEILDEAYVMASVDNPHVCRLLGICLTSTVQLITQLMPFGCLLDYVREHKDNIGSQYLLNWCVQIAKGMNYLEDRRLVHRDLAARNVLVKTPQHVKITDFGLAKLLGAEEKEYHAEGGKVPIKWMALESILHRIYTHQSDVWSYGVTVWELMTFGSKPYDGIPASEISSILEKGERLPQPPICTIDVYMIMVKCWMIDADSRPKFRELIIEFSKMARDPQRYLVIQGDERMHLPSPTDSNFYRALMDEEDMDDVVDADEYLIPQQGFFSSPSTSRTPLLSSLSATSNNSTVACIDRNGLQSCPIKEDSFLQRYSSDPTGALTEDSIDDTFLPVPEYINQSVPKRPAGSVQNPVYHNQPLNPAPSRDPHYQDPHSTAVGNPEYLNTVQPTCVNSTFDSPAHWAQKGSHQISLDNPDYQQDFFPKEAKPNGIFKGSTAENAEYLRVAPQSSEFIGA
Vascular endothelial growth factor receptor 1 (Homo sapiens), sequence (P17948 whole entry): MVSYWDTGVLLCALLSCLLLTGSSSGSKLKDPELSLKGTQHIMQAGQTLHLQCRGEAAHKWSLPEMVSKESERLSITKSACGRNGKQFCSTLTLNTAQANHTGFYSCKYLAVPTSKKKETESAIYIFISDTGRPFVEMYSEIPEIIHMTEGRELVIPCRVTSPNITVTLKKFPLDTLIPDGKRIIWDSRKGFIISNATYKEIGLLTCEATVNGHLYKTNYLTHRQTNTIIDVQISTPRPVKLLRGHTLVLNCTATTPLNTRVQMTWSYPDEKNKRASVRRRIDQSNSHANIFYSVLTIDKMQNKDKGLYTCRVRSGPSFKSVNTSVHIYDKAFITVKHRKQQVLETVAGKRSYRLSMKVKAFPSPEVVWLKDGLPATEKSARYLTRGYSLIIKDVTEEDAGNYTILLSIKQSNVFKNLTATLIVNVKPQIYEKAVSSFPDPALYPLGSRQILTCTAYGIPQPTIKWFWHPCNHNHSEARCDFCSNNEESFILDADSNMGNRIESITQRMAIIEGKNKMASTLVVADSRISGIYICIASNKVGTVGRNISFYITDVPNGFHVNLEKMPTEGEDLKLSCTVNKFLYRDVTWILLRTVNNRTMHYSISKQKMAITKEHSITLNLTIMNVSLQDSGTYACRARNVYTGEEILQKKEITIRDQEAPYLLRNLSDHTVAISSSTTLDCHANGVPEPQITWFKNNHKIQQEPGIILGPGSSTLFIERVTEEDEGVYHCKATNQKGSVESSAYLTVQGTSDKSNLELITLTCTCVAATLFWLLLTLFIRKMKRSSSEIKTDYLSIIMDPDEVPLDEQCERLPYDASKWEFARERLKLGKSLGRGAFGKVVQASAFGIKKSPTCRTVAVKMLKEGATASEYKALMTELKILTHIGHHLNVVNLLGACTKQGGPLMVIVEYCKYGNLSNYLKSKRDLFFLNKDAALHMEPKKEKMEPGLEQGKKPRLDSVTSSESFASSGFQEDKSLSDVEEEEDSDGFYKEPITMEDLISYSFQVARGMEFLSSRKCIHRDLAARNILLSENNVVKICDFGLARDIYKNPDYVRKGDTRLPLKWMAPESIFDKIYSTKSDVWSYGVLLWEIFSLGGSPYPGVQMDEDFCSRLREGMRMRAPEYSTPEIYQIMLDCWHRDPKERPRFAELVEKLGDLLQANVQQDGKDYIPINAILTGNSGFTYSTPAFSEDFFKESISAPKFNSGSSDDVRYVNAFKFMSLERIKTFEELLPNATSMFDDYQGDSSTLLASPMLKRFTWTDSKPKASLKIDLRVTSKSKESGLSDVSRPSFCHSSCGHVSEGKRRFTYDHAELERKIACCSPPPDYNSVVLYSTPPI

CN(C)CCCN1CCc2c(sc3ncnc(Nc4ccc(N(C)C)c(NC(=O)c5ccco5)c4)c23)C1
Activity [1]: 81%
Activity [2]: 96%
Activity [3]: 91%
IC50 [4]: 240 nM
viability at 1 µM [5]: 73.8%
viability at 10 µM [6]: 89%
inhibition at 0.5 µM [7]: 3.59%
inhibition at 0.5 µM [8]: 7.15%
inhibition at 1 µM [9]: 90.7%
inhibition at 1 µM [10]: 1.07%
inhibition [11]: inactive
Activity [12]: Active
Activity [13]: Active
inhibition [14]: Active
inhibition [15]: Active
